Square brackets hold non-standard residues; d marks the D form. Peptide text beside a SMILES is read from it. * marks the point of attachment. Nle = CCCC[C@H](N)C(=O)O; Cbz = O=C(OCc1ccccc1)*
These compounds were tested against Replicase polyprotein 1ab (Severe acute respiratory syndrome coronavirus 2, UniProt P0DTD1) (assay: Inhibition of SARS-CoV-2 main protease expressed in Escherichia coli using DABCYL-KTSAVLQ1SGFRKM-E(EDANS)-NH2 peptide as substrate incubated for 30 mins by FRET based assay).
In short: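 Same FRET set-up with varied inhibitor concentrations: 50 nM Mpro, 10 μM substrate, Tris-HCl/NaCl/EDTA/DTT buffer, pH 7.3, room temperature, read every 2.5 min for 1 h. Initial slopes from first 20 min, % inhibition vs DMSO. IC50 by nonlinear regression, three-parameter dose–response inhibition model. Triplicates, mean ± SD.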

Point of comparison: O=C1CC(=O)c2c(Cl)c(Cl)c(Cl)c(Cl)c21, IC50 138 µM. Against it:
- COc1cc(C)c2c(=O)cc(C[C@@H](C)O)oc2c1[C@@H]1O[C@H](CO)[C@@H](O)[C@H](O)[C@H]1OC(=O)/C=C/c1ccc(O)cc1 — within 1.5-fold, 125 µM
- CC(=O)Cc1cc(=O)c2c(C)cc(O)c([C@@H]3O[C@H](CO)[C@@H](O)[C@H](O)[C@H]3O)c2o1 — 3.5-fold lower, 38.9 µM
- CCCCCCCCCCCCCCCc1cccc(O)c1C(=O)O [ANACARDIC ACID] — 20-fold lower, 6.8 µM

What follows are compounds tested against Replicase polyprotein 1ab (Severe acute respiratory syndrome coronavirus 2) (UniProt P0DTD1) (assay: Inhibition of SARS-CoV-2 main protease expressed in Escherichia coli using DABCYL-KTSAVLQ1SGFRKM-E(EDANS)-NH2 peptide as substrate at 100 uM incubated for 30 mins by FRET based assay relative to control).
In short: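 Started by adding substrate–inhibitor mix to enzyme. Ex 360/Em 460 nm every 2.5 min for 1 h. Initial velocity from first 20 min, substrate background subtracted, % inhibition vs DMSO control. Triplicate, mean ± SD.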

Point of comparison: CC(=O)N[C@@H](CC(C)C)C(=O)N[C@@H](CC(C)C)C(=O)N[C@H](C=O)CCCNC(=N)N, inhibition 59%. Against it:
- Cc1coc2c1C(=O)C(=O)c1c-2ccc2c1CCCC2(C)C — lower, 53.9%
- CCC[C@H](NC(=O)[C@@H]1[C@H]2CCC[C@H]2CN1C(=O)[C@@H](NC(=O)[C@@H](NC(=O)c1cnccn1)C1CCCCC1)C(C)(C)C)C(=O)C(=O)NC1CC1 — higher, 88.8%
- COc1cc(C)c2c(=O)cc(C[C@@H](C)O)oc2c1[C@@H]1O[C@H](CO)[C@@H](O)[C@H](O)[C@H]1OC(=O)/C=C/c1ccc(O)cc1 — higher, 72.6%
- CC(C)(C)NC(=O)N[C@H](C(=O)N1C[C@H]2[C@@H]([C@H]1C(=O)NC(CC1CCC1)C(=O)C(N)=O)C2(C)C)C(C)(C)C (stereo partly specified) — higher, 97.4%
- CCCC(NC(=O)C(CC(C)C)NC(=O)OCc1ccccc1)C(=O)C(=O)NCc1ccccn1 (stereo unspecified) — higher, 98.3%
- CCOC(=O)C[C@H](NC(=O)[C@@H](NC(=O)[C@H](CCC(=O)OC)NC(=O)[C@H](CC(=O)OCC)NC(=O)OCc1ccccc1)C(C)C)C(=O)CF — higher, 100%
- O=C(O)/C(S)=C/c1c[nH]c2ccc(F)cc12 — higher, 71.5%
- CC(=O)Cc1cc(=O)c2c(C)cc(O)c([C@@H]3O[C@H](CO)[C@@H](O)[C@H](O)[C@H]3O)c2o1 — higher, 80.1%
- CC(NC(=O)[C@H](Cc1ccccc1)NC(=O)OCc1ccccc1)C(=O)CF (stereo partly specified) — higher, 90.1%
- CC(C)(C)C1NC(=O)O[C@@H]2CCC[C@H]2OC/C=C/C(F)(F)c2nc3ccccc3nc2O[C@@H]2C[C@@H](C(=O)N[C@]3(C(=O)NS(=O)(=O)C4(C)CC4)C[C@H]3C(F)F)N(C2)C1=O (stereo partly specified) — lower, 51.7%
- Cc1c(O)cccc1C(=O)N[C@@H](CSc1ccccc1)[C@H](O)CN1C[C@H]2CCCC[C@H]2C[C@H]1C(=O)NC(C)(C)C — lower, 56.1%
- O=C1CC(=O)c2c(Cl)c(Cl)c(Cl)c(Cl)c21 — higher, 94.2%
- Cn1cc(/C=C/C(=O)c2cccc(F)c2)cc1/C=C/C(=O)NO — lower, 51.4%
- CC(C)C[C@H](NC(=O)[C@H](Cc1ccccc1)C[C@@H](O)[C@H](Cc1ccccc1)NC(=O)OC(C)(C)C)C(=O)N[C@@H](Cc1ccccc1)C(N)=O — higher, 65%
- CCCCCCCCCCCCCCCc1cccc(O)c1C(=O)O [ANACARDIC ACID] — higher, 96.1%
- COc1cc(C)c2c(=O)cc(CC(C)=O)oc2c1[C@@H]1O[C@H](CO)[C@@H](O)[C@H](O)[C@H]1OC(=O)/C=C/c1ccc(O)cc1 — higher, 60.5%
- CC(C)C[C@@H](C=O)NC(=O)[C@H](CC(C)C)NC(=O)[C@H](CC(C)C)NC(=O)OCc1ccccc1 (Cbz-Leu-Leu-Leu-aldehyde) — higher, 99%
- CC(=O)O/N=C1\C(=O)N(Cc2cc(Cl)ccc2Cl)c2ccc(Cl)cc21 — higher, 61.4%
- CC(NC(=O)Cc1cc(F)cc(F)c1)C(=O)NC1C(=O)N(C)c2ccccc2-c2ccccc21 (stereo unspecified) — lower, 53.8%
- C=C[C@H]1C[C@]1(NC(=O)[C@@H]1C[C@@H](Oc2ncc(OC)c3ccc(Cl)cc23)CN1C(=O)[C@@H](NC(=O)OC(C)(C)C)C(C)(C)C)C(=O)NS(=O)(=O)C1CC1 — lower, 49.4%
- CCCC[C@@H](C=O)NC(=O)[C@H](CC(C)C)NC(=O)[C@H](CC(C)C)NC(C)=O (Ac-Leu-Leu-[Nle]-aldehyde) — higher, 95.2%
- Nc1ccccc1NC(=O)c1ccc(CNc2nccc(-c3cccnc3)n2)cc1 — higher, 66.7%
- CCCC[C@@H](C=O)NC(=O)[C@H](CC(C)C)NC(=O)OCc1ccccc1 — higher, 97.2%
- Cc1cc(C(=O)CN2CCCC2)c(C)n1-c1ccc(F)cc1 — lower, 54.8%
- CC1=C(O)C(=O)C=C2C1=CC=C1[C@@]2(C)CC[C@@]2(C)[C@@H]3C[C@](C)(C(=O)O)CC[C@]3(C)CC[C@]12C — lower, 57.7%
- CSCC[C@@H](C=O)NC(=O)[C@H](CC(C)C)NC(=O)[C@H](CC(C)C)NC(C)=O (Ac-Leu-Leu-Met-aldehyde) — higher, 99.8%
